Experimental data from ChEMBL document CHEMBL5120809, “Dimers of isatin derived α-methylene-γ-butyrolactone as potent anti-cancer agents” (Bioorg Med Chem Lett, 2022).
The source made the active and inactive calls. No cut-off for these calls is given here.

Key:
MIA PaCa-2 = test: Antiproliferative activity against human MIA PaCa-2 cells assessed as cell growth inhibition measured after 3 days by cell viability assay; format: functional, cell-based; conditions: MIA PaCa-2, 72 h
A2780 [1] = test: Antiproliferative activity against human A2780 cells assessed as cell growth inhibition measured after 3 days by cell viability assay; format: functional, cell-based; conditions: A2780, 72 h
OVCAR-5 [2] = test: Antiproliferative activity against human OVCAR-5 cells assessed as cell growth inhibition measured after 3 days by cell viability assay; format: functional, cell-based; conditions: OVCAR-5, 72 h
[3] = target: T1, Inhibitor of nuclear factor kappa-B kinase subunit beta (Homo sapiens) (UniProt O14920); test: Covalent modification of N-terminal hexa-his-tagged human recombinant IKKbeta assessed as high molecular weight band formation at 1:1 protein to compound concentration measured after 24 hrs by SDS-PAGE based silver staining analysis; conditions: filed as modulator
T1 sequence (whole entry): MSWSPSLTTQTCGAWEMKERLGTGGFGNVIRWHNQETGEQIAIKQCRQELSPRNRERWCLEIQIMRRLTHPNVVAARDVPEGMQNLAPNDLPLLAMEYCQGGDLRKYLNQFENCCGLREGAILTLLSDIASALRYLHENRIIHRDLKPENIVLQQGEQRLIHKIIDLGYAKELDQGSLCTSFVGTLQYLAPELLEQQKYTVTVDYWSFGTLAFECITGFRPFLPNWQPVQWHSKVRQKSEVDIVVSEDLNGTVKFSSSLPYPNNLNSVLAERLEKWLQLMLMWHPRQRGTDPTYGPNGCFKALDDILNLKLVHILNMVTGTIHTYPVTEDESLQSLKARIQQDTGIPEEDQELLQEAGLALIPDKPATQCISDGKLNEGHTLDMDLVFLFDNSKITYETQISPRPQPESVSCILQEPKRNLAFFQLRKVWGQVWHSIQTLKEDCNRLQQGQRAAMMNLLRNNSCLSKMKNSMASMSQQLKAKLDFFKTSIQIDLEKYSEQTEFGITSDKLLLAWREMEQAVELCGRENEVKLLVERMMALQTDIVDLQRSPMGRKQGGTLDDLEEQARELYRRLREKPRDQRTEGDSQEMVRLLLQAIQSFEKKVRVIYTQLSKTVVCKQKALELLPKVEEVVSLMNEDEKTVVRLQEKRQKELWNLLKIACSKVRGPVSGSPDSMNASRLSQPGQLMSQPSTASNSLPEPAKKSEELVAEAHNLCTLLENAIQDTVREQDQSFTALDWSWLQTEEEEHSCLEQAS
Outline: (§1)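 Recombinant RELA and/or IKKβ proteins incubated in vitro with compound at equimolar or 10x concentration; mixtures resolved by SDS-PAGE and silver stained to detect the recombinant proteins and high molecular weight bands.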

A2780 [4] = test: Inhibition of cell migration in human A2780 cells at 500 nM measured up to 48 hrs by wound healing scratch assay; format: functional; parameters: scale not given: the % may be the effect or the level left
Outline: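 Wound-healing scratch assay: A2780 cells treated with DMSO or 500nM compound, imaged at 0, 12, 24 and 48h; wound closure quantified relative to DMSO wells.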

[5] = target: Transcription factor p65 (Homo sapiens) (UniProt Q04206); test: Covalent modification of RELA in human OVCAR-5 cells assessed as high molecular weight band formation at 10 uM incubated for 2 hrs by Western blot analysis; format: cell-based; conditions: filed as modulator
Outline: (§2)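 Non-transformed immortalized fallopian tube epithelial FT282C11, MiaPaCa2 or OVCAR5 cells treated with or without compound; lysates analysed by western blot probed with RELA antibody for high molecular weight bands.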

[6] = target: Transcription factor p65 (Homo sapiens) (UniProt Q04206); test: Covalent modification of RELA in human MIA PaCa-2 cells assessed as increase in PARP cleavage at 10 uM incubated for 2 hrs by Western blot analysis; format: cell-based; conditions: filed as modulator
Outline: (§3)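 Cancer cells treated with or without compound; lysates analysed by western blot for PARP cleavage.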

[7] = target: Transcription factor p65 (Homo sapiens) (UniProt Q04206); test: Covalent modification of RELA in TNF-alpha induced human OVCAR-5 cells assessed as inhibition of phosphorylation of IkappaB-alpha at 10 uM pretreated for 2 hrs followed by TNF-alpha stimulation for 10 mins by Western blot analysis; format: cell-based; conditions: filed as modulator
Outline: (§4)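 Two sets of OVCAR5 cells treated with DMSO or compound; one set stimulated with TNFα, the other left unstimulated as control; read-out by western blot.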

[8] = target: Transcription factor p65 (Homo sapiens) (UniProt Q04206); test: Covalent modification of RELA in human OVCAR-5 cells assessed as high molecular weight band formation incubated for 2 hrs by Western blot analysis; format: cell-based; conditions: filed as modulator; outline: as §2
[9] = target: Transcription factor p65 (Homo sapiens) (UniProt Q04206); test: Covalent modification of RELA in TNF-alpha induced human OVCAR-5 cells assessed as inhibition of nuclear localization of protein at 10 uM pretreated for 2 hrs followed by TNF-alpha stimulation for 10 mins by Western blot analysis; format: cell-based; conditions: filed as modulator; outline: as §4
CCRF-CEM = test: Antiproliferative activity against human CCRF-CEM cells assessed as cell growth inhibition by measuring reduction in net protein increase inhibition by SRB assay; format: functional; conditions: pooled result: one value given for 6 cell lines, strains, targets or settings
A2780 [10] = test: Inhibition of colony formation in human A2780 cells measured every day up to 4 days by IncuCyte live-cell imaging assay; format: functional, cell-based; conditions: DDE = dose-dependent effect
Outline: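 A2780 ovarian cancer cells sparsely plated and grown with or without compound for 4 days under continuous Incucyte S3 live-cell imaging; colonies quantified against DMSO-treated wells at several time points.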

SF-268 = test: Antiproliferative activity against human SF-268 cells assessed as reduction in the net protein increase inhibition by SRB assay; format: functional; conditions: pooled result: one value given for 6 cell lines, strains, targets or settings
[11] = target: Transcription factor p65 (Homo sapiens) (UniProt Q04206); test: Inhibition of TNF-alpha induced RELA in human A549 cells assessed as reduction in NFkappaB mediated gene expression pretreated for 2 hrs followed by TNF-alpha stimulation for 3 hrs by […]; format: cell-based; conditions: filed as modulator, DDE = dose-dependent effect
Outline: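 TNFα-induced NFκB reporter assay run as a dose-response with compound.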

[12] = target: Transcription factor p65 (Homo sapiens) (UniProt Q04206); test: Covalent modification of RELA in human FT282C11 cells assessed as high molecular weight band formation at 10 uM incubated for 2 hrs by Western blot analysis; format: cell-based; conditions: filed as modulator; outline: as §2
[13] = target: Transcription factor p65 (Homo sapiens) (UniProt Q04206); test: Covalent modification of RELA in human OVCAR-5 cells assessed as increase in PARP cleavage at 10 uM incubated for 2 hrs by Western blot analysis; format: cell-based; conditions: filed as modulator; outline: as §3
Homo sapiens = species: Homo sapiens; test: Covalent modification of N-terminal hexa-his-tagged human recombinant IKKbeta/ N-terminus mouse recombinant RELA (1 to 325 residues) assessed as tertiary complex formation with RELA by measuring high molecular weight band formation at 1:1:1 protein/protein to compound concentration measured after 24 hrs by SDS-PAGE based silver staining analysis; conditions: filed as modulator; outline: as §1
OVCAR-5 [14] = test: Antiproliferative activity against human OVCAR-5 cells assessed as cell growth inhibition at 1.11 to 10 uM incubated for 6 hrs followed by compound removal and measured up to 72 hrs by IncuCyte live-cell imaging assay; format: functional, cell-based
[15] = target: Transcription factor p65 (Homo sapiens) (UniProt Q04206); test: Covalent modification of RELA in human MIA PaCa-2 cells assessed as high molecular weight band formation at 10 uM incubated for 2 hrs by Western blot analysis; format: cell-based; conditions: filed as modulator; outline: as §2

Chain of Transcription factor p65 (Homo sapiens) (Q04206 whole entry, the tested form may be a part): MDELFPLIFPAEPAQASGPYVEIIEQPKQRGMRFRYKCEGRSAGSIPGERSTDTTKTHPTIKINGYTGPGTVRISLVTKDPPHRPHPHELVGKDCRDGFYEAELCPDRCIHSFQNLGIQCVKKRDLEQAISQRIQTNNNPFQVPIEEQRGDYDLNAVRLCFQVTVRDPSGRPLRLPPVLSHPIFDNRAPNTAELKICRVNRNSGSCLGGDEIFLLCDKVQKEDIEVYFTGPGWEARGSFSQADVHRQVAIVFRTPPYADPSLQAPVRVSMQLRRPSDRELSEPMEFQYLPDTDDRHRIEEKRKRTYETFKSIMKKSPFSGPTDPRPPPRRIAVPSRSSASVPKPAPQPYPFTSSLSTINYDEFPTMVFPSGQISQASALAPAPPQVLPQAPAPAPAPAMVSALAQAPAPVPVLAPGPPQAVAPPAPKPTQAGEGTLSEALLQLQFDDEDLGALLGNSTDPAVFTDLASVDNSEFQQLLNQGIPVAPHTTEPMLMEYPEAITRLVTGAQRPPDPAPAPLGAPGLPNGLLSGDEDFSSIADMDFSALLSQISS

| Compound | IC50 (MIA PaCa-2) [nM] | IC50 (A2780 [1]) [nM] | IC50 (OVCAR-5 [2]) [nM] | also measured |
| --- | --- | --- | --- | --- |
| CC1CC2(OC1=O)C(=O)N(CCCCCCCN1C(=O)C3(CC(C)C(=O)O3)c3ccccc31)c1ccccc12 (stereo unspecified) | > 10000 | > 10000 | > 10000 | – |
| C=C1CC2(OC1=O)C(=O)N(CCCCCCCCCCCN1C(=O)C3(CC(=C)C(=O)O3)c3ccccc31)c1ccccc12 (stereo unspecified) | 2030 | 770 | 830 | – |
| C=C1CC2(OC1=O)C(=O)N(Cc1ccc(CN3C(=O)C4(CC(=C)C(=O)O4)c4ccccc43)cc1)c1ccccc12 (stereo unspecified) | 270 | 310 | 180 | – |
| C=C1CC2(OC1=O)C(=O)N(CCCCCCCCCCN1C(=O)C3(CC(=C)C(=O)O3)c3ccccc31)c1ccccc12 (stereo unspecified) | 560 | 490 | 410 | – |
| C=C1CC2(OC1=O)C(=O)Nc1ccccc12 (stereo unspecified) | 2050 | 990 | 3130 | – |
| C=C1CC2(OC1=O)C(=O)N(CCCCCCCCCCCCN1C(=O)C3(CC(=C)C(=O)O3)c3ccccc31)c1ccccc12 (stereo unspecified) | 1500 | 500 | 420 | – |

Further lines, with some results ahead:

| IC50 (MIA PaCa-2) [nM] | IC50 (A2780 [1]) [nM] | IC50 (OVCAR-5 [2]) [nM] | Compound | also measured |
| --- | --- | --- | --- | --- |
| 200 | 270 | 90 | C=C1CC2(OC1=O)C(=O)N(CCCCCN1C(=O)C3(CC(=C)C(=O)O3)c3ccccc31)c1ccccc12 (stereo unspecified) | – |
| – | 390 | 320 | C=C1CC2(OC1=O)C(=O)N(CCN1C(=O)C3(CC(=C)C(=O)O3)c3ccccc31)c1ccccc12 (stereo unspecified) | – |
| 260 | 410 | 340 | C=C1CC2(OC1=O)C(=O)N(CCCCCCCN1C(=O)C3(CC(=C)C(=O)O3)c3ccccc31)c1ccccc12 (stereo unspecified) | – |
| 740 | 600 | 390 | C=C1CC2(OC1=O)C(=O)N(CCCCCCCCN1C(=O)C3(CC(=C)C(=O)O3)c3ccccc31)c1ccccc12 (stereo unspecified) | – |
| 130 | 230 | 90 | C=C1CC2(OC1=O)C(=O)N(CCCN1C(=O)C3(CC(=C)C(=O)O3)c3ccccc31)c1ccccc12 (stereo unspecified) | Activity [3]: Active; Activity (A2780 [4]): 50%; Activity [5]: Active; Activity [6]: Active; Activity [7]: Active; Activity [8]: Active; Activity [9]: Active; GI50 (CCRF-CEM): 380 nM; inhibition (A2780 [10]): Dde; GI50 (SF-268): 1760 nM; inhibition [11]: Dde; Activity [12]: Active; Activity [13]: Active; Activity (Homo sapiens): Active; Activity (OVCAR-5 [14]): Active; Activity [15]: Active |
| – | 360 | 150 | C=C1CC2(OC1=O)C(=O)N(CCCCN1C(=O)C3(CC(=C)C(=O)O3)c3ccccc31)c1ccccc12 (stereo unspecified) | – |
| 1220 | 1080 | 480 | C=C1CC2(OC1=O)C(=O)N(CCCCCCCCCN1C(=O)C3(CC(=C)C(=O)O3)c3ccccc31)c1ccccc12 (stereo unspecified) | – |
| 230 | 410 | 300 | C=C1CC2(OC1=O)C(=O)N(CCCCCCN1C(=O)C3(CC(=C)C(=O)O3)c3ccccc31)c1ccccc12 (stereo unspecified) | – |
